Bioassay records (PubChem)
Only some compounds are listed: those with a hit (about 2.3% of all), similar ones and a draw of the others.
TRPC4 potent: TRPC4 (mouse) allosteric potentiation. Q9QUQ5. HEK293 TRPC4beta/mu-opioid, DAMGO EC20, Fluo-4 Ca2+ flux; active compounds read high. B-score at 10 µM. 0.42% of 310,000 active. AID 2227;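 active = B-score of calcium response area above 5 SD of library B-scores, with initial fluorescence ratio within 5 SD of library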
TRPC6 inhibitor: inhibitors of mouse TRPC6 channel; Q61143; B-score at 10 µM; AID 2553; HEK293-TRPC6, membrane potential dye, ACh-evoked depolarization; active compounds read low; 1.1% of 310,000 active;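 active = B-score under library mean minus 3 SD, initial fluorescence not abnormally high, positive integrated signal ratio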;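 also: B-score derived from integrated fluorescence ratio over the kinetic read; more negative B-score means stronger inhibition of depolarization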
Target sequence (Q61143 whole entry, looked up): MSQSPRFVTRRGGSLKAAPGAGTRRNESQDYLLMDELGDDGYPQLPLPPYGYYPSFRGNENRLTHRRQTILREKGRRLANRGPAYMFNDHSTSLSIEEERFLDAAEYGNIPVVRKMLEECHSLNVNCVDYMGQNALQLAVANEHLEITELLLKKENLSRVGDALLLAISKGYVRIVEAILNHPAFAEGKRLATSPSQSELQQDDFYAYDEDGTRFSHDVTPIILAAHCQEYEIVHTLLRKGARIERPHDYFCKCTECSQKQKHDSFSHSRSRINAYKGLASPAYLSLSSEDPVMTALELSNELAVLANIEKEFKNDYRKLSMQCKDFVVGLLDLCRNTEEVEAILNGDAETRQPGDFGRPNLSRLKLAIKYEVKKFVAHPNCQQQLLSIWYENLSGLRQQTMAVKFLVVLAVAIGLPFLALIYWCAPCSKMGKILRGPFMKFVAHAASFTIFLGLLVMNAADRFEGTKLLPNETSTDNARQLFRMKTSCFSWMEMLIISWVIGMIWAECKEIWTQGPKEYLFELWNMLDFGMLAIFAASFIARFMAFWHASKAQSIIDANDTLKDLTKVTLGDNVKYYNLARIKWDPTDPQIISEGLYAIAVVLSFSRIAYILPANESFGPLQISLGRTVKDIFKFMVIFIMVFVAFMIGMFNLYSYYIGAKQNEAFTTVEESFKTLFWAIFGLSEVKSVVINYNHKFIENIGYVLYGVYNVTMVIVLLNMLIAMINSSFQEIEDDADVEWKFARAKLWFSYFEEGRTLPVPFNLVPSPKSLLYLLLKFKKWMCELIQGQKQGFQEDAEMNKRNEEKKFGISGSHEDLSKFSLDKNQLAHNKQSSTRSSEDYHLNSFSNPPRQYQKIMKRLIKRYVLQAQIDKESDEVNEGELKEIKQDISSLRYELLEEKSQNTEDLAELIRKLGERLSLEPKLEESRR
TRPC4 inh: TRPC4 (mouse) channel inhibition; HEK293 TRPC4beta/mu-opioid, DAMGO-evoked Fluo4 calcium flux; active compounds read low; 0.39% of 300,000 active; B-score at 10 µM;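 active = B-score over 3 SD under the library average, no early fluorescence shift, positive overall ratio signal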
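Assay system: Stable TRPC4beta/mu-opioid receptor HEK293 cells | Reagent: DAMGO in two steps, submaximal then maximal | Compound dosing: Single concentration per test compound | Signal: Fluo4 Ca2+ flux fluorescence | Evaluation: Per-well B score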
TRPC4 agonist: opens the mouse TRPC4 cation channel; Q9QUQ5; HEK293 TRPC4beta/mu-opioid, Fluo4 calcium fluorescence; active compounds read high; B-score at 10 µM; 0.49% of 310,000 active; AID 2237;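 active = B-score above 5 SD of library B-scores, and initial fluorescence ratio not above library mean plus 5 SD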;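 also: positive B-score marks a calcium rise read as TRPC4 activation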
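system = HEK293 cells stably co-expressing mouse TRPC4beta and mu-opioid receptor | schedule = Fluo4 dye loading 45 min at room temperature, 110 s recording | measure = B-scored integrated calcium fluorescence ratio | signal = Fluo4 calcium-sensitive dye fluorescence, kinetic, 1 Hz baseline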
TRPC6 activator: activators of mouse TRPC6 channel | Q61143 | HEK293-TRPC6 membrane potential dye fluorescence; active compounds read high | B-score at 10 µM | 0.13% of 310,000 active | AID 2550;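 active = B-score of the integrated fluorescence ratio above library mean plus 3 SD, and starting fluorescence ratio within library mean plus 5 SD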;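 also: higher score means more depolarization so channel activation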
A number is an active result; i = inactive.

SMILES | TRPC4 potent | TRPC6 inhibitor | TRPC4 inh | TRPC4 agonist | TRPC6 activator
COc1cccc(CNC(=O)CCN2C(=O)[C@@H]3Cc4ccccc4CN3C2=O)c1 | i | i | i | i | i
CCOc1c(C)cc(S(=O)(=O)NCc2ccccn2)c(C)c1C | i | i | i | i | i
CC(C)c1ccc(NC(=O)CNCC(c2ccccc2)N(C)C)cc1 (centres undefined) | i | i | i | i | i
O=C(NCc1ccccc1Cl)c1cnc2ccccc2n1 | 56 | i | i | i | i
COC(=O)c1ccc(C2NCCc3cc(OC)c(OC)cc32)cc1 (centres undefined) | i | i | i | i | i
CCOC(=O)C1(CCOc2ccccc2)CCN(Cc2ccc(-n3cccn3)cc2)CC1 | i | i | -7 | i | i
Cc1cc(CN2CCC(n3nccc3NC(=O)c3ccccc3Cl)CC2)cc(C)c1O | i | i | i | i | i
COc1cc(C)nc(-c2csc(C)n2)n1 | i | i | i | i | i
N=C(N)SCc1cn2ccccc2n1 | 16 | i | i | i | i
O=C(NCc1ccco1)c1ccc2nc3sc4c(c3c(=O)n2c1)CCCC4 | i | i | -6 | i | i
O=C(O)c1ccc[n+](Cc2ccc([N+](=O)[O-])cc2)c1 | i | i | i | i | i
CC(C)(C)OC(=O)N1CSC[C@H]1C(=O)NC[C@H](CC(=O)O)c1ccc(Cl)cc1 | i | i | i | i | i
CC(C)Cn1cnc2c(c(-c3ccccc3)c(-c3ccccc3)n2Cc2ccco2)c1=N | i | -5 | i | i | i
O=C(COC(=O)c1ccccc1Cc1ccccc1)NC1CCS(=O)(=O)C1 (centres undefined) | i | i | i | i | i
CC(=O)n1c2c(c3ccccc31)OC(N)=C(C#N)C2c1ccc(C(C)C)cc1 (centres undefined) | 12 | i | i | i | i
Cc1cc(C)c(N=C2SCC(=O)N2Cc2ccco2)c(C)c1 | i | i | -5 | i | i
Cc1[nH]c2ccccc2c1C(=O)CN1C(=O)NC(C)(c2ccc(Cl)cc2Cl)C1=O (centres undefined) | 20 | i | i | i | i
COc1ccc(/C(N)=N/OC(=O)c2ccco2)cc1OC | i | i | i | i | i
c1ccc(Cn2nnnc2C(c2cccnc2)N2CCN(C3CCCCC3)CC2)cc1 (centres undefined) | i | i | i | 103 | i
O=C(c1ccccc1)N(Cc1ccccc1)c1ccccn1 | i | i | i | i | i
COc1ccccc1N1CCN(C2CCCN(C(=O)CCc3ccccn3)C2)CC1 (centres undefined) | i | i | i | i | i
CC(=O)c1c2c3c(cccc3n(C)c1=O)C(=O)c1ccccc1-2 | i | i | i | i | i
Cc1cc(C)c2c(N)c3cccc(C)c3nc2n1 | i | i | i | i | i
Cc1ccc(OCC(=O)c2ccc3c(c2)CCCC3)cc1C | i | i | i | i | i
Nc1ccc(C(=O)N/N=C/c2cn(Cc3ccccc3F)c3ccccc23)cc1 | 11 | i | i | i | i
SMILES | TRPC4 potent | TRPC6 inhibitor | TRPC4 inh | TRPC4 agonist | TRPC6 activator
CCOc1ccc(CN2CCNC(=O)C2CC(=O)NCCc2ccccn2)cc1 (centres undefined) | i | i | i | 112 | i
CCOC(=O)C1(CCOc2ccccc2)CCN(Cc2cc(OC)ccc2OC)CC1 | i | i | i | 98 | i
COC(=O)c1ccccc1OCCCN(C)C | 11 | i | i | i | i
CN(C)CCCOC(=O)c1sc2ccccc2c1Cl | i | i | i | i | i
CCOC(=O)c1ccc(NC(=S)N2CCSC2c2ccc(Br)cc2)cc1 (centres undefined) | 43 | i | i | i | i
COc1ccc(OC)c(NC(=O)c2cc(S(=O)(=O)N(C)C)ccc2N2CCCC2)c1 | i | i | i | i | i
CCc1cc(C(c2cccc(OC)c2)N2CCOCC2)c(NC(=O)c2ccccc2)s1 (centres undefined) | i | i | -6 | i | i
CCOC(=O)C1(CCOc2ccccc2)CCN(Cc2ccc3c(c2)OCCO3)CC1 | i | i | i | 61 | i
CCCCC(=O)N(c1ccc(C(=O)O)cc1)c1nc(-c2ccc(Cl)cc2)c(CC)s1 | i | i | -6 | i | i
CCCn1c(N2CCN(Cc3ccc(Cl)cc3)CC2)nc2ccccc21 | i | i | i | i | i
Cc1ccc(-c2nnn(CC(=O)N(Cc3ccco3)C(C(=O)NC3CCCC3)c3cccs3)n2)o1 (centres undefined) | i | i | i | i | i
